Data from article PMC5161678 (Clinical cancer research : an official journal of the …, 2016).

Legend:
CSF-1R [1] = molecular target: T1, CSF-1R (Homo sapiens, UniProt P07333); test: in vitro radiometric kinase assay; assay type: biochemical
CSF-1R [2] = molecular target: T1, CSF-1R; test: CSF-1R phosphorylation sandwich ELISA in CSF-1 treated monocytes; assay type: cell-based; settings: recombinant CSF-1 10 ng/mL, 5 minutes, fedratinib 5 μM, pacritinib 1 μM
ERK and AKT = ERK and AKT phosphorylation in CSF-1 treated monocytes; assay type: cell-based, human; settings: pacritinib
In short: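 Healthy-donor monocytes were CD14 bead-selected from PBMC, cultured overnight, then stimulated 5 min with recombinant human CSF-1 (10 ng/mL) plus test compound or DMSO vehicle. Lysis buffer: Tris pH 7.5, EDTA, NaCl, NP-40, deoxycholate, SDS and protease/phosphatase inhibitors. SDS-PAGE on 5–12% gradient gels, PVDF transfer, 1 h milk block. Probed for total and pT308/pS473 AKT, and total and pT202/Y204 ERK1/2.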

[3] = test system: monocyte-derived macrophages; test: monocyte and monocyte-derived macrophage viability; assay type: cell-based, human
nurse-like cells (NLC) = test: NLC generation and survival in CLL patient PBMC cultures; assay type: cell-based, human; settings: pacritinib 1 μM; for NLC survival: CLL PBMC cultured 7–10 days, ruxolitinib 5 μM; for NLC survival / intact NLC by morphology: fedratinib 5 μM; for intact NLC by morphology: established NLC cultures treated for 24 hours
In short: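 PBMC from CLL patients not on therapy were plated at 3–5 × 10^6 cells/mL in RPMI with 10% FBS at 37°C, 5% CO2 for 7–10 days, then given test compound or DMSO vehicle. NLC were counted by morphology in five high-power fields or as high forward/side-scatter events by flow cytometry. Viability was read by annexin V/PI. For some cultures, CLL cells were gently removed before treatment.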

CD5+CD19+ CLL B-cells = test: CLL B-cell viability by Annexin V/PI staining in NLC cocultures; assay type: cell-based, human; settings: for CLL viability: long-term NLC/CLL cocultures, ruxolitinib 5 μM, fedratinib 5 μM, pacritinib 1 μM
lymphoma = settings: cited from earlier work
CSF-1R [4] = settings: CSF-1R in vitro; cited from earlier work
[5] = in vivo; cited from earlier work

T1 sequence (P07333 20-972): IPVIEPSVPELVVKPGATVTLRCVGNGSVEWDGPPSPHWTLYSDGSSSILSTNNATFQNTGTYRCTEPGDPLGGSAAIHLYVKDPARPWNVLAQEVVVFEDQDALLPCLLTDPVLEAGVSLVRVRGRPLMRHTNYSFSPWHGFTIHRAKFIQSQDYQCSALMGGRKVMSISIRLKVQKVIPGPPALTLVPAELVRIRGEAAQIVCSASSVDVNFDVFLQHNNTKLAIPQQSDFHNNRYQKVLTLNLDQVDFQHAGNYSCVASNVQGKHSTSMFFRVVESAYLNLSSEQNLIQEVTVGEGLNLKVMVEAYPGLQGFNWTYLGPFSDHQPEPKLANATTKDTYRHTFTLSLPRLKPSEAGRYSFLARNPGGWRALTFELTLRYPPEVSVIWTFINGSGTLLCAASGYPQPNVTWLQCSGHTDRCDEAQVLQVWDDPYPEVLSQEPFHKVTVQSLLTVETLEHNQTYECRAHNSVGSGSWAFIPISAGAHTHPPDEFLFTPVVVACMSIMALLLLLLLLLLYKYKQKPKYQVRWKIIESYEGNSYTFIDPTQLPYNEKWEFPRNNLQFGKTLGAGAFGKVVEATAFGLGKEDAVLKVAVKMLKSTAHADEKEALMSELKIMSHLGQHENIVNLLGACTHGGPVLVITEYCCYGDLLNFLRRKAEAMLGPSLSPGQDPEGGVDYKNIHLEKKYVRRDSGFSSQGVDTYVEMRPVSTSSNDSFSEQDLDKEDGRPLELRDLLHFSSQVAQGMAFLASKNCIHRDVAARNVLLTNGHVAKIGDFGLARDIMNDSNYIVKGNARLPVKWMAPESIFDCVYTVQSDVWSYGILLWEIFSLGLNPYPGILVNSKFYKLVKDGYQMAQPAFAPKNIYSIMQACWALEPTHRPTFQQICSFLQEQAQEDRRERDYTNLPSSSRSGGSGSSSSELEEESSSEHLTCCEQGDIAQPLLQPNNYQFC

In the case of C1=C/COCc2cc(ccc2OCCN2CCCC2)Nc2nccc(n2)-c2cccc(c2)COC/1 [pacritinib], the IC50 (CSF-1R [1]) is reported as less than 50 nM, the “IC50 (in words)” value (CSF-1R [1]; CSF-1R) is reported as “low nanomolar range” and the “total CSF-1R phosphorylation” value (CSF-1R [2]) is reported as “significantly reduced”. The “downstream phosphorylation of ERK and AKT” value (ERK and AKT) was “significantly impaired”, the “monocyte and monocyte-derived macrophage viability” value ([3]; CSF-1-treated monocytes, clinically achievable concentrations) was “significantly impaired” and the “signs of apoptotic cell death” value ([3]; pacritinib-treated macrophages) was “caspase 3 activation, loss of mitochondrial membrane potential, and changes in cell morphology”. For the same molecule, the NLC survival (nurse-like cells (NLC)) was “significant, and near total, loss”, the “viable NLC by annexin V/PI staining” value (nurse-like cells (NLC); CLL cells removed from established NLC cultures, 24 hours) was “viable NLC were no longer identified” and the “intact NLC by morphology” value (nurse-like cells (NLC)) was “rarely observed”. For the same molecule, the CLL viability (CD5+CD19+ CLL B-cells) was “significantly reduced”, the “induction of apoptosis in CLL samples” value (CD5+CD19+ CLL B-cells; paired CLL samples, ibrutinib 1 uM or pacritinib 1 uM) was “significant increase” and the tolerability (lymphoma; patients with lymphoma) was “well tolerated”. The clinical activity (lymphoma; various NHL, including CLL) was “clinical activity”.
In the case of N#CC[C@H](C1CCCC1)n1cc(-c2ncnc3[nH]ccc23)cn1 [ruxolitinib], the NLC survival (nurse-like cells (NLC)) is given as “modest” and the IC50 (CSF-1R [4]) is given as roughly 1000 nM.
For Cc1cnc(Nc2ccc(OCCN3CCCC3)cc2)nc1Nc1cccc(S(=O)(=O)NC(C)(C)C)c1 [fedratinib], the “total CSF-1R phosphorylation” value (CSF-1R [2]) was “significantly reduced”, the NLC survival (nurse-like cells (NLC)) was “significant, and near total, loss” and the “intact NLC by morphology” value (nurse-like cells (NLC)) was “rarely observed”. The CLL viability (CD5+CD19+ CLL B-cells) was “significantly reduced”, the IC50 (CSF-1R [4]) was greater than 1000 nM and the clinically achievable concentrations [5] was 1 to 5 µM.
